From ChEMBL document CHEMBL1145402, “Discovery of potent and muscle selective androgen receptor modulators through scaffold modifications” (J Med Chem, 2007) come the findings set out here.

≈ marks a conversion by molar mass, not a printed value.

The target of data set [1] is T1, Androgen receptor (Homo sapiens, UniProt P10275).
T1 sequence (P10275 whole entry): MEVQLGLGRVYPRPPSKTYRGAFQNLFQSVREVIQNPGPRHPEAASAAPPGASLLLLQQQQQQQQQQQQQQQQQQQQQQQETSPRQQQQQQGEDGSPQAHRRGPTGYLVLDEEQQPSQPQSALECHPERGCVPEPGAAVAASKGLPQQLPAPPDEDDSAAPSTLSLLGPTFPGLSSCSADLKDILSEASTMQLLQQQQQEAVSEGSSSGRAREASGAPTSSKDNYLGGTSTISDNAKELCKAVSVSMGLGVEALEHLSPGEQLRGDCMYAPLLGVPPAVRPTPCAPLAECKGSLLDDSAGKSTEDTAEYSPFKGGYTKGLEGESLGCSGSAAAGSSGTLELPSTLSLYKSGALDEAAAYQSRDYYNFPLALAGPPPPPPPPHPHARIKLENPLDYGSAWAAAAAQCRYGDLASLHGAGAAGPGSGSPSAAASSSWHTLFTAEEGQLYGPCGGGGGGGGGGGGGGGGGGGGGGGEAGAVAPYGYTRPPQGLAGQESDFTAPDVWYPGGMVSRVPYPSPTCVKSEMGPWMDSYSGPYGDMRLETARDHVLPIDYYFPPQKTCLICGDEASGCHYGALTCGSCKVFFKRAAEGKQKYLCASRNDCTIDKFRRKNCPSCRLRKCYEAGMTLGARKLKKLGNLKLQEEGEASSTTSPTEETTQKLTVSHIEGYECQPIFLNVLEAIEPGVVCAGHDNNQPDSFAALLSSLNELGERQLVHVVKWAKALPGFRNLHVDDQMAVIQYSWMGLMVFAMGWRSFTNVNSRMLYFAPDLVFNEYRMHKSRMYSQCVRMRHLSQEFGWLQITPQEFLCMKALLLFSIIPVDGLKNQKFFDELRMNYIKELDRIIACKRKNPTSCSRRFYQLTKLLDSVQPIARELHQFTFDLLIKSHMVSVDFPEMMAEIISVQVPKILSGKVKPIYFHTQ
Briefly: Agonist activity at androgen receptor expressed in C2C12 mouse cells by luciferase reporter transactivation assay. Type of data set: functional, cell-based. Background: A reporter such as luciferase makes a cellular process visible.

Data set [2] has as its system Rattus norvegicus. Briefly: Stimulation of ventral prostate tissue weight in Sprague-Dawley rat at 1 mg/kg, po after 14 days. The format is functional, Prostate gland. The method, boiled down: (§1)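 Mature male rats were castrated two weeks before treatment. Compound was given […] once daily for two weeks, then levator ani muscle and ventral prostate were weighed. Weights are expressed as percent of a sham-operated, vehicle-treated intact control group, ±SEM.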

Data set [3] concerns Rattus norvegicus. Nature of the data set: Stimulation of levator ani muscle weight in Sprague-Dawley rat at 1 mg/kg, po after 14 days. Type of data set: functional. The method, boiled down:
as §1

In data set [4] the target is T1, Androgen receptor. Nature of the data set: Displacement of [3H]DHT from androgen receptor expressed in MDA-MB-453 cells. Type of data set: cell-based. A general note: In a radioligand displacement assay an active substance lowers the binding of a labelled ligand.
Data set [5] in a line: Cmax in Sprague-Dawley rat at 10 mg/kg, po. Type of data set: ADME, organism-based. Set-up: dose 10 mg/kg, route oral. The settings on record: in vivo.
Data set [6] can be described thus: AUC(0-4h) in Sprague-Dawley rat at 10 mg/kg. The format is ADME, organism-based. Set-up: time < 5 hr, dose 10 mg/kg. The settings on record: plasma.
In data set [7] the test system is Rattus norvegicus. Briefly: Stimulation of ventral prostate tissue weight in Sprague-Dawley rat at 3 mg/kg, po after 14 days. The format is functional, Prostate gland. A digest of the protocol: as §1
A short description of data set [8]: Aqueous solubility of the compound. Type of data set: physicochemical.
In data set [9] the test system is Rattus norvegicus. Briefly: Stimulation of levator ani muscle weight in Sprague-Dawley rat at 3 mg/kg, po after 14 days. Type of data set: functional. A digest of the protocol:
as §1

For data set [10], the system named is Rattus norvegicus. Nature of the data set: Stimulation of levator ani muscle weight in Sprague-Dawley rat at 0.01 mg/kg, po after 14 days. The format is functional.
Data set [11] deals with Rattus norvegicus. Nature of the data set: Stimulation of ventral prostate tissue weight in Sprague-Dawley rat at 0.01 mg/kg, po after 14 days. Type of data set: functional, Prostate gland.
Data set [12] concerns Rattus norvegicus. Briefly: Stimulation of ventral prostate tissue weight in Sprague-Dawley rat at 0.3 mg/kg, sc after 14 days. The format is functional, Prostate gland. The following applies: route subcutaneous. A digest of the protocol: (§2)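 Mature male rats were castrated two weeks before dosing. Testosterone propionate was given subcutaneously for two weeks, then levator ani muscle and ventral prostate were weighed. Weights are expressed as percent of a sham-operated, vehicle-treated intact control group, ±SEM.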

Data set [13] has as its system Rattus norvegicus. Briefly: Stimulation of levator ani muscle weight in Sprague-Dawley rat at 0.3 mg/kg, sc after 14 days. The format is functional. The following applies: route subcutaneous. The method, boiled down:
as §2

`Cc1c(N2C[C@@H]3[C@H](O)CC[C@@H]3C2=O)ccc(C#N)c1Cl`: a half-maximal effect in data set [1] (EC50) was put at 20 nM. Besides, the figures for the Activity in data set [2] and in data set [3] were 6% and 45%, respectively.

Turning to `Cc1c(N2C(=O)N3CC[C@H](O)[C@H]3[C@@H]2C(F)(F)F)ccc(C#N)c1Cl`, the EC50 in data set [1] came to 2.5 nM. The same compound had a Ki in data set [4] of 0.9 nM.

`Cc1c(N2C(=O)N3CC[C@@H](O)[C@H]3[C@@H]2C(F)(F)F)ccc(C#N)c1Cl`: the half-maximal effective concentration (EC50) in data set [1] is 2.9 nM. In addition, the Activity in [2] is on record as 3%; in [3], 40%. Moreover, the maximum concentration (Cmax) in data set [5] amounted to 819 nM. Besides, the Ki in [4] was determined as 1 nM. Also, the AUC(0-t) at 5 h in data set [6] was 1.18 µM·h.

As for `CC1=C(c2ccc(C#N)c(Cl)c2C)C(=O)N2CC[C@H](O)[C@@H]12`, the EC50 in data set [1] was found to be 2 nM.

With `Cc1c(N2C(=O)N3CC[C@H](O)[C@H]3[C@@H]2C)ccc(C#N)c1Cl`, the figures for the Activity in data set [7] and in data set [9] were 4% and 44%, respectively. Moreover, the solubility in data set [8] stood at 613 µg/mL (≈ 2000 µM). In addition, in data set [5], the Cmax stood at 1620 nM. Moreover, in [6], the AUC(0-t) at 5 h was determined as 2.89 µM·h.

With `Cc1c(N2C(=O)[C@@H]3[C@H](O)CCN3C2=O)ccc(C#N)c1Cl`, the Activity in [10] was 59%; in data set [11], 3%. The Cmax in data set [5] amounted to 6900 nM. In addition, the AUC(0-t) at 5 h in [6] was 8.8 µM·h.

In [1], `Cc1c(N2C(=O)N3CC[C@@H](O)[C@H]3[C@H]2C(F)(F)F)ccc(C#N)c1Cl` registered an EC50 of 2.1 nM. In addition, the concentration in solution in data set [8] (solubility) came to 1140 µg/mL (≈ 3170 µM). Moreover, the Activity in data set [2] came out at 1%; in [3], 30%. This compound also yielded a Cmax in [5] of 245 nM. In [4], the affinity corresponds to a Ki of 2.2 nM. Besides, the AUC(0-t) at 5 h in data set [6] turned out to be 0.63 µM·h.

For `Cc1c(N2C(=O)N3CC[C@@H](O)[C@H]3[C@H]2C(C)C)ccc(C#N)c1Cl`, in data set [1], the midpoint of the response, the EC50, lay at 108 nM. The same compound had a Ki in [4] of 23 nM.

`CC[C@@H]1[C@@H]2[C@@H](O)CCN2C(=O)N1c1ccc(C#N)c(Cl)c1C` registered an EC50 in [1] of 7.1 nM. Further, the Ki in data set [4] worked out at 1.6 nM.

In the case of `Cc1c(N2C[C@@H]3[C@H](O)CCN3C2=O)ccc(C#N)c1Cl`, in [1], it took 15 nM to reach a half-maximal effect (EC50). In data set [8], this compound displayed a solubility of 245 µg/mL (≈ 840 µM). The Activity in [2] stood at 14%; in data set [3], 66%. Also, the Cmax in data set [5] was 3970 nM. This compound also came in with an inhibition constant Ki in data set [4] of 2 nM. Besides, the AUC(0-t) at 5 h in data set [6] was determined as 6.38 µM·h.

In data set [1], `CC[C@@H]1[C@@H]2[C@H](O)CCN2C(=O)N1c1ccc(C#N)c(Cl)c1C` displayed an EC50 of 7.4 nM. Moreover, affinity in data set [4] was put at a Ki of 2.3 nM.

For `CCC(=O)O[C@H]1CC[C@H]2[C@@H]3CCC4=CC(=O)CC[C@]4(C)[C@H]3CC[C@]12C` [TESTOSTERONE PROPIONATE], the values for the Activity in [12] and in [13] were 68% and 70%, respectively.

Turning to `CC[C@H]1[C@@H]2[C@H](O)CCN2C(=O)N1c1ccc(C#N)c(Cl)c1C`, the half-maximal effective concentration (EC50) in data set [1] was found to be 2.6 nM. For the same compound, the Ki in data set [4] turned out to be 0.7 nM.

`Cc1c(N2C(=O)N3CC[C@H](O)[C@H]3[C@H]2C(F)(F)F)ccc(C#N)c1Cl` came in with a concentration giving a half-maximal response (EC50) in [1] of 48 nM. This compound had a Ki in [4] of 1.9 nM.

By EC50 is commonly meant the concentration giving half of the maximal effect. Low values mean greater potency, high ones weaker potency. Usually Ki stands for a measure of affinity in units of concentration, obtained from inhibition or displacement. The term Cmax denotes the highest concentration seen after dosing. A word on the AUC(0-t): it is exposure summed from dosing to a finite time, without extrapolation to infinity. Read a high AUC(0-t) as more exposure. Usually solubility stands for how much of the substance goes into solution per volume.
